# Measurements as given in ChEMBL document CHEMBL5303300, “EUbOPEN Chemogenomics Library - Multiplex” (2023).
# Several values for one entry are separate records, joined by “and”; a condition that tells them apart may be missing. Equal values may be shown once.
# Legend:
# Assay type in all cases: toxicity, cell-based
# [1] = test system: Fibroblast; assay: Multiplex assay against human fibroblast; conditions: number of replicates 2
# In short: (§1)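 Cells stained live at seeding with Hoechst33342, BioTracker Green Microtubule Cytoskeleton Dye, MitoTracker Red and Annexin V Alexa Fluor 680 were imaged on a CQ1 microscope at 37°C and 5% CO2 after compound addition. Their classification by CellPathfinder machine-learning gating ran from Hoechst high-intensity objects versus normal cells, to healthy, pyknosed or fragmented nuclei among normal cells, to mitotic or apoptotic among pyknosed cells. Tubulin, mitochondrial-mass and membrane-permeability phenotypes are per cents of healthy-nucleus cells.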
# [2] = test system: U2OS; assay: Multiplex assay against U2OS; conditions: human, number of replicates 2; in short: as §1
# [3] = test system: HEK-293T; assay: Multiplex assay against HEK293T; conditions: human, number of replicates 2; in short: as §1
# [4] = 12 h, 1 µM, compound concentration 1 uM
# [5] = 12 h, 10 µM, compound concentration 10 uM
# [6] = 24 h, 1 µM, compound concentration 1 uM
# [7] = 24 h, 10 µM, compound concentration 10 uM
# [8] = 48 h, 1 µM, compound concentration 1 uM
# [9] = 48 h, 10 µM, compound concentration 10 uM
smiles,measurement,setting,value
CCc1ncnc(N2CCN(C(C)=O)CC2)c1C#Cc1ccc(N)nc1.Cl.Cl,Population Apoptotic (%),[1]; [4],39% and 41%
same,Population Fragmented Nuclei (%),[1]; [4],26% and 16%
same,Population Healthy Nuclei (%),[1]; [4],48% and 55%
same,Population Hoechst High Intensity Objects (%),[1]; [4],0%
same,Population Membrane Permeable-Phenotype (%),[1]; [4],8% and 9%
same,Population Mitochondria Different-Phenotype (%),[1]; [4],1% and 2%
same,Population Mitotic Cells (%),[1]; [4],60% and 58%
same,Population Normal (%),[1]; [4],99%
same,Population Pyknosed Nuclei (%),[1]; [4],24% and 28%
same,Population Tubulin-Different-Phenotype (%),[1]; [4],20% and 15%
same,Total Cell Count,[1]; [4],278 and 215
same,Population Apoptotic (%),[1]; [5],47%
same,Population Fragmented Nuclei (%),[1]; [5],19% and 25%
same,Population Healthy Nuclei (%),[1]; [5],53% and 54%
same,Population Hoechst High Intensity Objects (%),[1]; [5],0%
same,Population Membrane Permeable-Phenotype (%),[1]; [5],4% and 8%
same,Population Mitochondria Different-Phenotype (%),[1]; [5],4% and 0%
same,Population Mitotic Cells (%),[1]; [5],52%
same,Population Normal (%),[1]; [5],100%
same,Population Pyknosed Nuclei (%),[1]; [5],26% and 19%
same,Population Tubulin-Different-Phenotype (%),[1]; [5],41% and 42%
same,Total Cell Count,[1]; [5],180 and 245
same,Population Apoptotic (%),[1]; [6],53% and 46%
same,Population Fragmented Nuclei (%),[1]; [6],28% and 10%
same,Population Healthy Nuclei (%),[1]; [6],46% and 64%
same,Population Hoechst High Intensity Objects (%),[1]; [6],1% and 0%
same,Population Membrane Permeable-Phenotype (%),[1]; [6],12% and 4%
same,Population Mitochondria Different-Phenotype (%),[1]; [6],0% and 1%
same,Population Mitotic Cells (%),[1]; [6],46% and 53%
same,Population Normal (%),[1]; [6],98% and 99%
same,Population Pyknosed Nuclei (%),[1]; [6],25% and 24%
same,Population Tubulin-Different-Phenotype (%),[1]; [6],12% and 9%
same,Total Cell Count,[1]; [6],259 and 210
same,Population Apoptotic (%),[1]; [7],65% and 63%
same,Population Fragmented Nuclei (%),[1]; [7],18% and 31%
same,Population Healthy Nuclei (%),[1]; [7],51% and 55%
same,Population Hoechst High Intensity Objects (%),[1]; [7],0%
same,Population Membrane Permeable-Phenotype (%),[1]; [7],4% and 6%
same,Population Mitochondria Different-Phenotype (%),[1]; [7],5% and 0%
same,Population Mitotic Cells (%),[1]; [7],34% and 36%
same,Population Normal (%),[1]; [7],100% and 99%
same,Population Pyknosed Nuclei (%),[1]; [7],29% and 12%
same,Population Tubulin-Different-Phenotype (%),[1]; [7],37% and 27%
same,Total Cell Count,[1]; [7],176 and 264
same,Population Apoptotic (%),[1]; [8],48% and 54%
same,Population Fragmented Nuclei (%),[1]; [8],28% and 14%
same,Population Healthy Nuclei (%),[1]; [8],58% and 75%
same,Population Hoechst High Intensity Objects (%),[1]; [8],1% and 0%
same,Population Membrane Permeable-Phenotype (%),[1]; [8],5% and 6%
same,Population Mitochondria Different-Phenotype (%),[1]; [8],0%
same,Population Mitotic Cells (%),[1]; [8],51% and 45%
same,Population Normal (%),[1]; [8],98% and 99%
same,Population Pyknosed Nuclei (%),[1]; [8],12% and 10%
same,Population Tubulin-Different-Phenotype (%),[1]; [8],10% and 7%
same,Total Cell Count,[1]; [8],259 and 219
same,Population Apoptotic (%),[1]; [9],62% and 68%
same,Population Fragmented Nuclei (%),[1]; [9],13% and 21%
same,Population Healthy Nuclei (%),[1]; [9],63% and 67%
same,Population Hoechst High Intensity Objects (%),[1]; [9],0%
same,Population Membrane Permeable-Phenotype (%),[1]; [9],5% and 1%
same,Population Mitochondria Different-Phenotype (%),[1]; [9],8% and 0%
same,Population Mitotic Cells (%),[1]; [9],37% and 32%
same,Population Normal (%),[1]; [9],100%
same,Population Pyknosed Nuclei (%),[1]; [9],22% and 10%
same,Population Tubulin-Different-Phenotype (%),[1]; [9],36% and 25%
same,Total Cell Count,[1]; [9],163 and 231
same,Population Apoptotic (%),[2]; [4],100% and 70%
same,Population Fragmented Nuclei (%),[2]; [4],19% and 10%
same,Population Healthy Nuclei (%),[2]; [4],69% and 80%
same,Population Hoechst High Intensity Objects (%),[2]; [4],0%
same,Population Membrane Permeable-Phenotype (%),[2]; [4],0%
same,Population Mitochondria Different-Phenotype (%),[2]; [4],0%
same,Population Normal (%),[2]; [4],100%
same,Population Pyknosed Nuclei (%),[2]; [4],11% and 9%
same,Population Tubulin-Different-Phenotype (%),[2]; [4],55% and 90%
same,Population Apoptotic (%),[2]; [5],50% and 55%
same,Population Fragmented Nuclei (%),[2]; [5],18% and 10%
same,Population Healthy Nuclei (%),[2]; [5],72%
same,Population Hoechst High Intensity Objects (%),[2]; [5],0%
same,Population Membrane Permeable-Phenotype (%),[2]; [5],4% and 3%
same,Population Mitochondria Different-Phenotype (%),[2]; [5],2% and 4%
same,Population Mitotic Cells (%),[2]; [5],50% and 44%
same,Population Normal (%),[2]; [5],100% and 99%
same,Population Pyknosed Nuclei (%),[2]; [5],9% and 17%
same,Population Tubulin-Different-Phenotype (%),[2]; [5],87% and 58%
same,Population Apoptotic (%),[2]; [6],55% and 56%
same,Population Fragmented Nuclei (%),[2]; [6],9% and 7%
same,Population Healthy Nuclei (%),[2]; [6],75% and 82%
same,Population Hoechst High Intensity Objects (%),[2]; [6],0%
same,Population Membrane Permeable-Phenotype (%),[2]; [6],2% and 0%
same,Population Mitochondria Different-Phenotype (%),[2]; [6],2% and 0%
same,Population Mitotic Cells (%),[2]; [6],44% and 43%
same,Population Normal (%),[2]; [6],100% and 99%
same,Population Pyknosed Nuclei (%),[2]; [6],14% and 10%
same,Population Tubulin-Different-Phenotype (%),[2]; [6],72% and 90%
same,Population Apoptotic (%),[2]; [7],40% and 73%
same,Population Fragmented Nuclei (%),[2]; [7],16% and 12%
same,Population Healthy Nuclei (%),[2]; [7],67% and 71%
same,Population Hoechst High Intensity Objects (%),[2]; [7],0%
same,Population Membrane Permeable-Phenotype (%),[2]; [7],4% and 2%
same,Population Mitochondria Different-Phenotype (%),[2]; [7],2% and 5%
same,Population Mitotic Cells (%),[2]; [7],60% and 26%
same,Population Normal (%),[2]; [7],100% and 99%
same,Population Pyknosed Nuclei (%),[2]; [7],16%
same,Population Tubulin-Different-Phenotype (%),[2]; [7],88% and 60%
same,Population Apoptotic (%),[2]; [8],77% and 69%
same,Population Healthy Nuclei (%),[2]; [8],72% and 82%
same,Population Hoechst High Intensity Objects (%),[2]; [8],0%
same,Population Membrane Permeable-Phenotype (%),[2]; [8],0% and 2%
same,Population Mitochondria Different-Phenotype (%),[2]; [8],0%
same,Population Mitotic Cells (%),[2]; [8],22% and 30%
same,Population Normal (%),[2]; [8],100%
same,Population Pyknosed Nuclei (%),[2]; [8],12% and 13%
same,Population Tubulin-Different-Phenotype (%),[2]; [8],75% and 93%
same,Population Apoptotic (%),[2]; [9],70% and 84%
same,Population Fragmented Nuclei (%),[2]; [9],16% and 6%
same,Population Healthy Nuclei (%),[2]; [9],32% and 66%
same,Population Hoechst High Intensity Objects (%),[2]; [9],0%
same,Population Membrane Permeable-Phenotype (%),[2]; [9],5% and 4%
same,Population Mitochondria Different-Phenotype (%),[2]; [9],5% and 8%
same,Population Mitotic Cells (%),[2]; [9],30% and 15%
same,Population Normal (%),[2]; [9],100%
same,Population Pyknosed Nuclei (%),[2]; [9],50% and 27%
same,Population Tubulin-Different-Phenotype (%),[2]; [9],89% and 72%
same,Population Apoptotic (%),[3]; [4],62% and 67%
same,Population Fragmented Nuclei (%),[3]; [4],5% and 4%
same,Population Healthy Nuclei (%),[3]; [4],80% and 82%
same,Population Hoechst High Intensity Objects (%),[3]; [4],12% and 10%
same,Population Membrane Permeable-Phenotype (%),[3]; [4],2% and 0%
same,Population Mitochondria Different-Phenotype (%),[3]; [4],40% and 39%
same,Population Mitotic Cells (%),[3]; [4],37% and 32%
same,Population Normal (%),[3]; [4],87% and 89%
same,Population Pyknosed Nuclei (%),[3]; [4],13% and 12%
same,Population Tubulin-Different-Phenotype (%),[3]; [4],62% and 57%
same,Total Cell Count,[3]; [4],352 and 438
same,Population Apoptotic (%),[3]; [5],79% and 66%
same,Population Fragmented Nuclei (%),[3]; [5],5% and 4%
same,Population Healthy Nuclei (%),[3]; [5],77%
same,Population Hoechst High Intensity Objects (%),[3]; [5],15% and 9%
same,Population Membrane Permeable-Phenotype (%),[3]; [5],0% and 1%
same,Population Mitochondria Different-Phenotype (%),[3]; [5],60% and 59%
same,Population Mitotic Cells (%),[3]; [5],20% and 33%
same,Population Normal (%),[3]; [5],84% and 90%
same,Population Pyknosed Nuclei (%),[3]; [5],16% and 17%
same,Population Tubulin-Different-Phenotype (%),[3]; [5],80% and 76%
same,Total Cell Count,[3]; [5],304 and 297
same,Population Apoptotic (%),[3]; [6],66% and 56%
same,Population Fragmented Nuclei (%),[3]; [6],8% and 11%
same,Population Healthy Nuclei (%),[3]; [6],78% and 74%
same,Population Hoechst High Intensity Objects (%),[3]; [6],15% and 23%
same,Population Membrane Permeable-Phenotype (%),[3]; [6],1%
same,Population Mitochondria Different-Phenotype (%),[3]; [6],41% and 42%
same,Population Mitotic Cells (%),[3]; [6],33% and 43%
same,Population Normal (%),[3]; [6],84% and 76%
same,Population Pyknosed Nuclei (%),[3]; [6],12% and 14%
same,Population Tubulin-Different-Phenotype (%),[3]; [6],68% and 67%
same,Total Cell Count,[3]; [6],305 and 394
same,Population Apoptotic (%),[3]; [7],72% and 60%
same,Population Fragmented Nuclei (%),[3]; [7],3% and 6%
same,Population Healthy Nuclei (%),[3]; [7],78% and 74%
same,Population Hoechst High Intensity Objects (%),[3]; [7],14%
same,Population Membrane Permeable-Phenotype (%),[3]; [7],2% and 1%
same,Population Mitochondria Different-Phenotype (%),[3]; [7],57% and 64%
same,Population Mitotic Cells (%),[3]; [7],27% and 39%
same,Population Normal (%),[3]; [7],85%
same,Population Pyknosed Nuclei (%),[3]; [7],18%
same,Population Tubulin-Different-Phenotype (%),[3]; [7],79% and 82%
same,Total Cell Count,[3]; [7],233 and 255
same,Population Apoptotic (%),[3]; [8],71% and 74%
same,Population Fragmented Nuclei (%),[3]; [8],14% and 9%
same,Population Healthy Nuclei (%),[3]; [8],63% and 76%
same,Population Hoechst High Intensity Objects (%),[3]; [8],20% and 31%
same,Population Membrane Permeable-Phenotype (%),[3]; [8],1% and 3%
same,Population Mitochondria Different-Phenotype (%),[3]; [8],37% and 25%
same,Population Mitotic Cells (%),[3]; [8],28% and 25%
same,Population Normal (%),[3]; [8],79% and 68%
same,Population Pyknosed Nuclei (%),[3]; [8],21% and 14%
same,Population Tubulin-Different-Phenotype (%),[3]; [8],72% and 67%
same,Total Cell Count,[3]; [8],307 and 445
same,Population Apoptotic (%),[3]; [9],65% and 57%
same,Population Fragmented Nuclei (%),[3]; [9],7%
same,Population Healthy Nuclei (%),[3]; [9],72% and 73%
same,Population Hoechst High Intensity Objects (%),[3]; [9],23% and 14%
same,Population Membrane Permeable-Phenotype (%),[3]; [9],0%
same,Population Mitochondria Different-Phenotype (%),[3]; [9],46% and 63%
same,Population Mitotic Cells (%),[3]; [9],34% and 42%
same,Population Normal (%),[3]; [9],76% and 85%
same,Population Pyknosed Nuclei (%),[3]; [9],20% and 19%
same,Population Tubulin-Different-Phenotype (%),[3]; [9],80% and 73%
same,Total Cell Count,[3]; [9],260 and 244
